Measurements of several laboratories.
Each line is one published result; the experiments were not run side by side.
EGFR del752-759: Epidermal growth factor receptor (EGFR, Homo sapiens, UniProt P00533, del752-759)
EGFR: Epidermal growth factor receptor (EGFR, Homo sapiens, UniProt P00533)
EGFR G719C: Epidermal growth factor receptor (EGFR, Homo sapiens, UniProt P00533, G719C)
EGFR T790M: Epidermal growth factor receptor (EGFR, Homo sapiens, UniProt P00533, T790M)
EGFR L858R/T790M: Epidermal growth factor receptor (EGFR, Homo sapiens, UniProt P00533, L858R/T790M)
EGFR L858R: Epidermal growth factor receptor (EGFR, Homo sapiens, UniProt P00533, L858R)
EGFR del747-752/P753S: Epidermal growth factor receptor (EGFR, Homo sapiens, UniProt P00533, del747-752/P753S)
EGFR L861Q: Epidermal growth factor receptor (EGFR, Homo sapiens, UniProt P00533, L861Q)

SMILES	target	effect on	technique	concentration	remaining binding
CN(C)c1nccc(-c2cnc3ncccn23)n1	EGFR del752-759	binding	–	1 µM	100%
O=C(Nc1c[nH]nc1C(=O)NC1CCNCC1)c1cc(F)cc(F)c1	EGFR	binding	competition with immobilised ligand	1 µM	96%
COc1cnc(Nc2cccc(S(N)(=O)=O)c2)nc1N1CCN(c2ccccc2)C(=O)C1	EGFR G719C	binding	competition with immobilised ligand	1 µM	100%
O=C(NCCCN1CCOCC1)c1ccc(Nc2ncc(Cl)c(-c3ccc(Cl)s3)n2)cc1	EGFR T790M	binding	competition with immobilised ligand	1 µM	83%
CN([C@@H]1CCc2c(CC(=O)O)c3ccccc3n2C1)S(=O)(=O)c1ccc(F)cc1	Epidermal growth factor receptor (EGFR, Homo sapiens, UniProt P00533, A750P/del747-749)	cell-free assay	competition with immobilised ligand	1 µM	100%
F[C@@H]1CCN(c2nccc(-c3cnn4ncccc34)n2)C1	EGFR L858R/T790M	binding	–	1 µM	100%
CNC(=O)[C@@H]1CC[C@@H](n2c(-c3ccc4cnccc4c3)nc3ccc(C(=O)NCc4cccc(C(N)=O)c4)cc32)C1	EGFR L858R	binding	competition with immobilised ligand	1 µM	100%
C[C@@H]1CN(c2ccc3ncc(-c4ccc5[nH]nc(C6CC6)c5c4)n3n2)C[C@H](C)O1	EGFR	binding	competition with immobilised ligand	50 nM	60%
c1cnn2ncc(-c3ccnc(N4CCC45COC5)n3)c2c1	EGFR	binding	–	1 µM	100%
O=C(NC1CCC1)c1ccc2nc(-c3cccc(NS(=O)(=O)NCCN4CCCCC4)c3)cn2c1	Epidermal growth factor receptor (EGFR, Homo sapiens, UniProt P00533, del747-750/T751S)	cell-free assay	competition with immobilised ligand	10 µM	100%
CNC(=O)Nc1ccc2c(c1)CC[C@@]21OC(=O)N(CC(=O)N(Cc2ccc(F)cc2)[C@@H](C)C(F)(F)F)C1=O	EGFR del747-752/P753S	cell-free assay	competition with immobilised ligand	1 µM	64%
CN1CCN(c2ccc(Nc3nccc(-c4ccccc4)n3)cc2C(F)(F)F)CC1	EGFR L858R/T790M	binding	–	10 µM	93%
Nc1ncc2c(n1)-c1c([nH]c3ccc(C#CC4CC4)cc13)CCCC2	EGFR L861Q	binding	competition with immobilised ligand	1 µM	92%
CN(C)c1nccc(-c2cnn3ncccc23)n1	EGFR L858R/T790M	binding	–	1 µM	100%
COc1cnc(Nc2cccc(S(N)(=O)=O)c2)nc1N1CCN(c2ccccc2)CC1	EGFR del747-752/P753S	binding	competition with immobilised ligand	1 µM	85%
CC1CCCN1c1nccc(-c2cnn3ncccc23)n1 (stereo not drawn)	EGFR del752-759	binding	–	1 µM	100%
O=C(N1CCS(=O)(=O)CC1)N1C[C@H](c2ccc(OC(F)(F)F)cc2)C[C@H](c2nc(C3CC3)no2)C1	EGFR T790M	cell-free assay	competition with immobilised ligand	1 µM	100%
O=C(NCCCN1CCOCC1)c1ccc(Nc2nccc(-c3cc4ccccc4s3)n2)cc1	EGFR del747-752/P753S	binding	competition with immobilised ligand	1 µM	92%

SMILES	target	effect on	technique	concentration	remaining binding
C[C@H]1CCN(c2nccc(-c3cnn4ncccc34)n2)C1	Epidermal growth factor receptor (EGFR, Homo sapiens, UniProt P00533, G719S)	binding	–	1 µM	75%
CCN(CC)Cc1cc(Nc2ccnc3cc(Cl)ccc23)ccc1O	EGFR	cell-free assay	competition with immobilised ligand	0.1 µM	100%
COc1cccc(CNC(=O)c2nc3scc(COCc4ccc(C(=O)O)cc4)c3c(=O)[nH]2)c1	EGFR L858R	cell-free assay	competition with immobilised ligand	1 µM	88.3%
O=C(c1ccc(Nc2ncc(Cl)c(-c3cc4ccccc4s3)n2)cc1)N1CCC(N2CCCC2)CC1	EGFR L858R/T790M	binding	competition with immobilised ligand	1 µM	64%
CN(C)c1ncnc(-c2ccc3nc(Nc4cc(CN5CCN(C(=O)CC(F)(F)F)CC5)ccn4)[nH]c3c2)c1Cl	EGFR L858R/T790M	cell-free assay	competition with immobilised ligand	1 µM	82%
c1cncc(-c2cccc(Nc3nccc(NC4CCCCC4)n3)c2)c1	EGFR L858R	binding	competition with immobilised ligand	10 µM	58%
COc1ncc2cc3ccccc3nc2c1C#N	EGFR del752-759	cell-free assay	competition with immobilised ligand	5 µM	96%
CN1CCN(c2ccc(Nc3nccc(-c4cccc([N+](=O)[O-])c4)n3)cc2C(F)(F)F)CC1	EGFR del752-759	binding	–	10 µM	74%
Cc1cnc(Nc2ccc(C(=O)N3CCC(N4CCCC4)CC3)cc2)nc1-c1cc2ccccc2s1	EGFR G719C	binding	competition with immobilised ligand	1 µM	92%
N[C@H]1CCN(c2nccc(-c3cnn4ncccc34)n2)C1	Epidermal growth factor receptor (EGFR, Homo sapiens, UniProt P00533, del746-750)	binding	–	1 µM	98%
CNCc1ccccc1-c1csc([C@H](C)Nc2nc(C)nc3cc(OC)c(OC)cc23)c1	EGFR del747-752/P753S	cell-free assay	competition with immobilised ligand	1 µM	100%
N#Cc1ccccc1CSc1nnc2c(n1)[nH]c1ccccc12	EGFR	binding	competition with immobilised ligand	10 µM	100%
Cc1noc([C@H]2C[C@@H](c3ccc(C(F)(F)F)cc3)CN(C(=O)N3CCS(=O)(=O)C3)C2)n1	EGFR L858R/T790M	cell-free assay	competition with immobilised ligand	1 µM	96%
O=C(NCC1CCOCC1)c1n[nH]cc1NC(=O)c1c(F)cccc1F	EGFR	binding	competition with immobilised ligand	1 µM	99%
O=C(c1ccc(Nc2ncc(Cl)c(-c3ccc(Cl)s3)n2)cc1)N1CCC(N2CCCC2)CC1	EGFR del752-759	binding	competition with immobilised ligand	1 µM	96%
CN(C)C(=O)Cn1cc(-c2nc(C3(c4ccc(-c5cnc(N)nc5)cc4)CC3)no2)cn1	EGFR L861Q	cell-free assay	competition with immobilised ligand	1 µM	100%
O=C(c1ccc(Nc2nccc(-c3cc4ccccc4s3)n2)cc1)N1CCC(N2CCCC2)CC1	EGFR G719C	binding	competition with immobilised ligand	1 µM	93%
CCN1CCN(Cc2ccc(C(=O)Nc3ccc(C)c(Oc4ccc5c(c4)CC(=O)N5)c3)cc2C(F)(F)F)CC1	EGFR	binding	competition with immobilised ligand	1 µM	100%
